Assay results from ChEMBL document CHEMBL1938389, “Jadomycins derived from the assimilation and incorporation of norvaline and norleucine” (J Nat Prod, 2011).
Active and inactive are the calls of the source. No cut-off for these calls is given here.

What was measured:
[1] = Cytotoxicity against human NCI60 cells; format: functional
How it was run: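 NCI 60-cell-line screen covering leukemia, NSCLC, colon, CNS, melanoma, ovarian, renal, prostate and breast lines. Five doses spanning 5 log10, top concentration 32 μM. Percent growth and mean optical density measured per NCI protocol. OD plotted against concentration to give GI50, TGI and LC50, reported as median (range) over up to 59 lines.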

[2] = system: Salmonella typhimurium; assay: Antimicrobial activity against Salmonella enterica Typhimurium C587 by CLSI method; format: functional, organism-based; conditions: Salmonella enterica subsp. enterica serovar Typhimurium
How it was run: (§1)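 Broth MIC determination following Clinical and Laboratory Standards Institute methods. Panel: Gram-positive S. aureus C622, MRSA C623, S. epidermidis C960, B. subtilis C971, E. faecalis C625; Gram-negative S. enterica Typhimurium C587, E. coli C498, P. aeruginosa H187. Activity read as minimum inhibitory concentration.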

[3] = system: Escherichia coli; assay: Antimicrobial activity against Escherichia coli C498 by CLSI method; format: functional, organism-based; how it was run: as §1
[4] = system: Pseudomonas aeruginosa; assay: Antimicrobial activity against Pseudomonas aeruginosa H187 by CLSI method; format: functional, organism-based; how it was run: as §1
[5] = system: Staphylococcus epidermidis; assay: Antimicrobial activity against Staphylococcus epidermidis C960 by CLSI method; format: functional; how it was run: as §1
[6] = system: Staphylococcus aureus; assay: Antimicrobial activity against methicillin-resistant Staphylococcus aureus isolate C623 by CLSI method; format: functional
[7] = system: Nucleic Acid; assay: Binding affinity to Escherichia coli pUC19 DNA assessed as relaxation of supercoiled DNA at 100 uM by agarose gel electrophoresis; format: nucleic-acid assay
How it was run: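 DNA in 10 mM Tris-Cl pH 8.5, diluted into Tris pH 7.4 (final 5 mM) and NaCl (final 50 mM). Jadomycin added without copper; volume 20 μL; 2 h at 37 °C. Quenched with loading buffer, electrophoresed on 1% agarose containing ethidium bromide (0.75 μg mL−1), 30 min at 8 V cm−1 in 1× TAE. UV visualization.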

[8] = system: Nucleic Acid; assay: Binding affinity to Escherichia coli pUC19 DNA assessed as relaxation of supercoiled DNA at 0.1 to 100 uM by agarose gel electrophoresis in presence of Cu ions; format: nucleic-acid assay
How it was run: (§2)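 DNA supplied in 10 mM Tris-Cl pH 8.5, diluted into Tris pH 7.4 (final 5 mM) plus NaCl (final 50 mM). Jadomycins premixed 1:1 with Cu(OAc)2 added; final volume 20 μL. Incubated 2 h at 37 °C, quenched with loading buffer, run on 1% agarose with ethidium bromide (0.75 μg mL−1), 30 min at 8 V cm−1 in 1× TAE. Bands visualized by UV transillumination.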

[9] = system: Nucleic Acid; assay: Binding affinity to Escherichia coli pUC19 DNA assessed as relaxation of supercoiled DNA by agarose gel electrophoresis in presence of Cu ions; format: nucleic-acid assay; how it was run: as §2

With `CCCC[C@@H]1C(=O)OC2c3cc(C)cc(O)c3C3=C(C(=O)c4c(O[C@H]5C[C@@H](O)[C@@H](O)[C@H](C)O5)cccc4C3=O)N21` (mixture of isomers) the GI50 [1] was 4.2 µM, the LC50 [1] was 18 µM and the TGI [1] was 8.7 µM. For the same compound, the Activity [2] was “inactive”, the Activity [3] was “inactive” and the Activity [4] was “inactive”. The MIC [5] was 4 µg/mL, the MIC [6] was 32 µg/mL and the Activity [7] was “inactive”. The Activity [8] was “Dose-dependent effect” and the EC50 [9] was 144 µM.
For `CCC[C@@H]1C(=O)OC2c3cc(C)cc(O)c3C3=C(C(=O)c4c(O[C@H]5C[C@@H](O)[C@@H](O)[C@H](C)O5)cccc4C3=O)N21` (mixture of isomers), the GI50 [1] was 4.9 µM, the LC50 [1] was 19 µM and the TGI [1] was 10 µM. For the same compound, the Activity [2] was “inactive”, the Activity [3] was “inactive” and the Activity [4] was “inactive”. The MIC [5] was 4 µg/mL, the MIC [6] was 32 µg/mL and the Activity [7] was “inactive”. For the same compound, the Activity [8] was “Dose-dependent effect” and the EC50 [9] was 86 µM.
